Test results published in PMC9989852 (Food and chemical toxicology : an international journal …, 2022).
Where “and” joins values, the source holds several entries; their conditions need not be identical. Equal entries are not always repeated.

Key:
[1] = PFAS concentration in serum; assay type: in vivo, B6C3F1 mice; settings: dermal, 28 days
Summary of the method: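 Serum came by cardiac puncture about 24 h after the final daily ear dose (25 μl/ear, acetone vehicle; female B6C3F1 mice). Samples underwent solid-phase extraction and LC/MS/MS. Short-chain analytes were quantified as linear isomer only; the legacy comparator was quantified as linear plus branched. Data are mean ± SE of 4–5 mice, one-way ANOVA with Dunnett's vs vehicle.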

[2] = tested on: B6C3F1 mice; test: Organ weights and body weight after 28-day dermal exposure; assay type: in vivo; settings: 28 days; for body weight or overt signs of toxicity: 1.25–5%; for Liver weight (% body weight), increase vs vehicle-treated mice: 5%
[3] = tested on: liver; test: Liver histopathology after 28-day dermal exposure; assay type: in vivo, B6C3F1 mice; settings: 28 days, mice affected of 5
Summary of the method: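 Female B6C3F1 mice (5/group) received 25 μl/ear on the dorsal ear surfaces daily, with acetone as vehicle. Tissues were formalin-fixed about 24 h after the last dose: liver remainder, half spleen, right kidney and half ear pinna. Sections were paraffin-embedded, cut at 5 μm and stained with H&E. A veterinary pathologist read them per STP guideline and graded 1 (minimal) to 5 (severe) by extent.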

[4] = tested on: ear pinna; test: Skin; assay type: in vivo, B6C3F1 mice; settings: dermal, 28 days
Summary of the method: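 Female B6C3F1 mice (5/group) received 25 μl/ear daily to the dorsal ears in acetone. About 24 h after the last dose, tissues went into RPMI: both auricular dLNs, half spleen and one ear pinna. Single-cell suspensions were acquired on an LSR II, with populations gated per supplemental strategy and FMO gating controls. Results are mean ± SE, n=5, by one-way ANOVA.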

## O=C(O)C(F)(F)C(F)(F)C(F)(F)C(F)(F)C(F)(F)F [PFHxA, perfluorohexanoic acid]
[1]; 2.5%
  PFAS serum concentration vs vehicle: significant increase
[1]; 5%
  PFAS serum concentration vs vehicle: significant increase
[2]
  body weight or overt signs of toxicity: no changes
  Liver weight (% body weight), increase vs vehicle-treated mice: 9%
[3]; 1.25%
  Liver: Hypertrophy, centrilobular, hepatocyte, Mild (incidence): 0
  Liver: Hypertrophy, centrilobular, hepatocyte, Minimal (incidence): 2/5 and 2
[3]; 2.5%
  Liver: Hypertrophy, centrilobular, hepatocyte, Mild (incidence): 0
  Liver: Hypertrophy, centrilobular, hepatocyte, Minimal (incidence): 5/5 and 5
[3]; 5%
  Liver: Hypertrophy, centrilobular, hepatocyte, Mild (incidence): 0
  Liver: Hypertrophy, centrilobular, hepatocyte, Minimal (incidence): 5/5 and 5
[4]; 1.25%
  Ear CD4^+ cell number: 2.40 ± 0.36 × 10^3
  Ear CD4^+ frequency: 3.34 ± 0.09%
  Ear CD8^+ cell number: 3.38 ± 2.57 × 10^2
  Ear CD8^+ frequency: 0.48 ± 0.37%
  Ear CD45^+ cell number: 7.21 ± 1.13 × 10^4
  Ear CD45^+ frequency: 8.51 ± 0.85%
  Ear CD lib- F4/80+ DCs cell number: 5.74 ± 0.72 × 10^2
  Ear CDllb + F4/80+ DCs cell number: 22.30 ± 3.03 × 10^2
  Ear CDllb- F4/80+ DCs frequency: 0.87 ± 0.14%
  Ear CDllb- F4/80-DCs cell number: 1.47 ± 0.24 × 10^3
  Ear CDllb- F4/80-DCs frequency: 2.05 ± 0.05 %
  Ear Dendritic Cells cell number: 4.99 ± 0.68 × 10^3
  Ear Dendritic Cells frequency: 7.09 ± 0.33%
  Ear Eosinophils cell number: 2.77 ± 0.56 × 10^3
  Ear Eosinophils frequency: 3.82 ± 0.34%
  Ear NK cell number: 4.76 ± 0.96 × 10^2
  Ear NK frequency: 0.66 ± 0.07%
  Ear Neutrophils cell number: 1.18 ± 0.22 × 10^2
  Ear Neutrophils frequency: 0.17 ± 0.02%
  Ear Total Cellularity: 0.83 ± 0.09 × 10^6
[4]; 2.5%
  Ear CD4^+ cell number: 5.01 ± 0.60 × 10^3
  Ear CD4^+ frequency: 5.05 ± 0.25 %
  Ear CD8^+ cell number: 1.91 ± 0.23 × 10^2
  Ear CD8^+ frequency: 0.19 ± 0.02%
  Ear CD45^+ cell number: 9.82 ± 0.79 × 10^4
  Ear CD45^+ frequency: 10.91 ± 1.00 %
  Ear CD lib- F4/80+ DCs cell number: 6.58 ± 0.67 × 10^2
  Ear CDllb + F4/80+ DCs cell number: 35.80 ± 2.66 × 10^2
  Ear CDllb- F4/80+ DCs frequency: 0.67 ± 0.05%
  Ear CDllb- F4/80-DCs cell number: 2.82 ± 0.24 × 10^3
  Ear CDllb- F4/80-DCs frequency: 2.89 ± 0.19%
  Ear Dendritic Cells cell number: 9.09 ± 0.72 × 10^3
  Ear Dendritic Cells frequency: 9.30 ± 0.47%
  Ear Eosinophils frequency: 7.59 ± 0.65 %
  Ear NK cell number: 6.45 ± 0.60 × 10^2
  Ear NK frequency: 0.66 ± 0.04%
  Ear Neutrophils cell number: 4.94 ± 1.24 × 10^2
  Ear Neutrophils frequency: 0.51 ± 0.13%
  Ear Total Cellularity: 0.91 ± 0.05 × 10^6
[4]; 5%
  Ear CD4^+ cell number: 6.11 ± 1.17 × 10^3
  Ear CD4^+ frequency: 5.29 ± 0.32 %
  Ear CD8^+ cell number: 2.15 ± 0.46 × 10^2
  Ear CD8^+ frequency: 0.20 ± 0.04%
  Ear CD45^+ cell number: 11.50 ± 2.03 × 10^4
  Ear CD45^+ frequency: 11.22 ± 1.00 %
  Ear CD lib- F4/80+ DCs cell number: 4.22 ± 0.49 × 10^2
  Ear CDllb + F4/80+ DCs cell number: 48.30 ± 7.74 × 10^2
  Ear CDllb- F4/80+ DCs frequency: 0.39 ± 0.03 %
  Ear CDllb- F4/80-DCs cell number: 2.90 ± 0.54 × 10^3
  Ear CDllb- F4/80-DCs frequency: 2.51 ± 0.14%
  Ear Dendritic Cells cell number: 10.10 ± 1.77 × 10^3
  Ear Dendritic Cells frequency: 8.88 ± 0.39%
  Ear Eosinophils cell number: 9.87 ± 1.78 × 10^3
  Ear Eosinophils frequency: 8.60 ± 0.38 %
  Ear NK cell number: 9.94 ± 2.21 × 10^2
  Ear NK frequency: 0.85 ± 0.09 %
  Ear Neutrophils frequency: 1.13 ± 0.23 %
  Ear Total Cellularity: 0.99 ± 0.11 × 10^6

## O=C(O)C(F)(F)C(F)(F)C(F)(F)C(F)(F)F [PFPeA, perfluoropentanoic acid]
[1]; 5%
  PFAS serum concentration vs vehicle: significant increase
[2]
  body weight or overt signs of toxicity: no changes
  Liver weight (% body weight), increase vs vehicle-treated mice: 12%
[3]; 1.25%
  Liver: Hypertrophy, centrilobular, hepatocyte, Mild (incidence): 0
  Liver: Hypertrophy, centrilobular, hepatocyte, Minimal (incidence): 5/ 5 and 5
[3]; 2.5%
  Liver: Hypertrophy, centrilobular, hepatocyte, Mild (incidence): 5/5 and 5
  Liver: Hypertrophy, centrilobular, hepatocyte, Minimal (incidence): 0
[3]; 5%
  Liver: Hypertrophy, centrilobular, hepatocyte, Mild (incidence): 5/5 and 5
  Liver: Hypertrophy, centrilobular, hepatocyte, Minimal (incidence): 0
[4]; 1.25%
  Ear CD4^+ cell number: 2.55 ± 0.41 × 10^3
  Ear CD4^+ frequency: 2.93 ± 0.23 %
  Ear CD8^+ cell number: 1.38 ± 0.17 × 10^2
  Ear CD8^+ frequency: 0.16 ± 0.02%
  Ear CD45^+ cell number: 8.61 ± 1.11 × 10^4
  Ear CD45^+ frequency: 8.16 ± 0.67%
  Ear CD lib- F4/80+ DCs cell number: 17.60 ± 3.16 × 10^2
  Ear CDllb + F4/80+ DCs cell number: 26.50 ± 4.08 × 10^2
  Ear CDllb- F4/80+ DCs frequency: 2.10 ± 0.37%
  Ear CDllb- F4/80-DCs cell number: 2.15 ± 0.38 × 10^3
  Ear Dendritic Cells cell number: 6.78 ± 0.97 × 10^3
  Ear Dendritic Cells frequency: 7.83 ± 0.37%
  Ear Eosinophils cell number: 2.72 ± 0.51 × 10^3
  Ear Eosinophils frequency: 3.13 ± 0.31%
  Ear NK cell number: 5.64 ± 0.85 × 10^2
  Ear NK frequency: 0.66 ± 0.06%
  Ear Neutrophils cell number: 2.28 ± 0.53 × 10^2
  Ear Neutrophils frequency: 0.27 ± 0.06%
  Ear Total Cellularity: 1.05 ± 0.10 × 10^6
[4]; 2.5%
  Ear CD4^+ cell number: 4.65 ± 0.67 × 10^3
  Ear CD45^+ cell number: 10.30 ± 1.26 × 10^4
  Ear CD45^+ frequency: 11.46 ± 1.03 %
  Ear CD lib- F4/80+ DCs cell number: 17.80 ± 3.48 × 10^2
  Ear CDllb + F4/80+ DCs frequency: 4.22 ± 0.51 %
  Ear CDllb- F4/80+ DCs frequency: 1.73 ± 0.22%
  Ear CDllb- F4/80-DCs cell number: 2.79 ± 0.54 × 10^3
  Ear Dendritic Cells cell number: 9.44 ± 2.00 × 10^3
  Ear NK cell number: 5.86 ± 0.63 × 10^2
  Ear NK frequency: 0.57 ± 0.01%
  Ear Neutrophils cell number: 3.16 ± 0.37 × 10^2
  Ear Neutrophils frequency: 0.32 ± 0.05%
  Ear Total Cellularity: 0.88 ± 0.04 × 10^6
[4]; 5%
  Ear CD4^+ cell number: 10.80 ± 1.17 × 10^3
  Ear CD4^+ frequency: 5.64 ± 0.27 %
  Ear CD8^+ cell number: 8.33 ± 1.57 × 10^2
  Ear CD8^+ frequency: 0.42 ± 0.04 %
  Ear CD45^+ cell number: 19.40 ± 2.55 × 10^4
  Ear CD45^+ frequency: 13.60 ± 0.97 %
  Ear CD lib- F4/80+ DCs cell number: 45.60 ± 8.63 × 10^2
  Ear CDllb + F4/80+ DCs cell number: 86.70 ± 10.20 × 10^2
  Ear CDllb + F4/80+ DCs frequency: 4.51 ± 0.18 %
  Ear CDllb- F4/80+ DCs frequency: 2.36 ± 0.35%
  Ear CDllb- F4/80-DCs cell number: 6.19 ± 0.94 × 10^3
  Ear CDllb- F4/80-DCs frequency: 3.16 ± 0.10 %
  Ear Dendritic Cells cell number: 20.20 ± 2.65 × 10^3
  Ear Dendritic Cells frequency: 10.42 ± 0.36 %
  Ear Eosinophils cell number: 13.50 ± 2.05 × 10^3
  Ear Eosinophils frequency: 7.35 ± 1.24 %
  Ear NK cell number: 16.10 ± 4.27 × 10^2
  Ear NK frequency: 0.80 ± 0.12%
  Ear Neutrophils cell number: 21.60 ± 8.98 × 10^2
  Ear Neutrophils frequency: 0.97 ± 0.31 %
  Ear Total Cellularity: 1.41 ± 0.11 × 10^6
